These results are taken from ChEMBL document CHEMBL1131611, “N-(Iodopropenyl)-octahydrobenzo[f]- and -[g]quinolines: synthesis and adrenergic and dopaminergic activity studies” (J Med Chem, 1998).

pIC50: −log10 of the molar value.

Holding throughout (format): cell membranes, Membrane
Experiment [1] deals with T1, D(2) dopamine receptor (Rattus norvegicus, UniProt P61169). In words: Inhibition of specific binding of [3H]spiroperidol to Dopamine receptor D2 in rat striatal membranes. Summed up: (§1)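 Competition radioligand binding in rat striatal membranes: D2 sites labelled with [3H]spiroperidol and D1 sites with [3H]SCH-23390. Inhibition of specific binding was measured. Three experiments, each in duplicate. Compounds were tested up to 5 μM, and those without binding at that level were scored not active.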
T1 sequence (P61169 whole entry): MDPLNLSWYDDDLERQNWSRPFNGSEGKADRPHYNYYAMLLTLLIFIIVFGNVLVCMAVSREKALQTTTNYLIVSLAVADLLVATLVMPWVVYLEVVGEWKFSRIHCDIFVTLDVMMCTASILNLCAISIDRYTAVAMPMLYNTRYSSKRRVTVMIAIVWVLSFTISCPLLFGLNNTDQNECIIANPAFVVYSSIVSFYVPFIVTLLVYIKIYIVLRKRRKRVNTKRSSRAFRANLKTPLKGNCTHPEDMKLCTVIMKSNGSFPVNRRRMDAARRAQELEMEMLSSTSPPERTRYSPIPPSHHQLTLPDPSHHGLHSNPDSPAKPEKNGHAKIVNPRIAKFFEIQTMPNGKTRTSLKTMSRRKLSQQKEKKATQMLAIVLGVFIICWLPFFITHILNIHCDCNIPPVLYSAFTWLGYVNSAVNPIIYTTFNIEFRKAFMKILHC

Experiment [2] addresses T2, Adrenergic receptor alpha-1 (Rattus norvegicus, UniProt P15823+P23944+P43140).
T2 sequence (P15823 whole entry): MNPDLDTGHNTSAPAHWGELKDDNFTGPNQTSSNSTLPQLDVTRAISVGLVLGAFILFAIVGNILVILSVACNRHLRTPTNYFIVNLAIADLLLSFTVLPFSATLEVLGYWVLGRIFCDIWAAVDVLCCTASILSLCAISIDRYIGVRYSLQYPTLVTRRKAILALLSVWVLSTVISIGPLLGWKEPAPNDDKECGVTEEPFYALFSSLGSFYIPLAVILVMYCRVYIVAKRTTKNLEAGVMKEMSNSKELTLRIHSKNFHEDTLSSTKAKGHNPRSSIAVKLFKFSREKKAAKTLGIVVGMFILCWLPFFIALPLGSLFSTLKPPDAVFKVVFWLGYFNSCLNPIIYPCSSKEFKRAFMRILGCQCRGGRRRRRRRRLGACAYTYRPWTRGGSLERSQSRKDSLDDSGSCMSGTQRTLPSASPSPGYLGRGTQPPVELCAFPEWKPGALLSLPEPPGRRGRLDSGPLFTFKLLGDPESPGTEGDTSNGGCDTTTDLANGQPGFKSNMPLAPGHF
T2 sequence (P23944 whole entry): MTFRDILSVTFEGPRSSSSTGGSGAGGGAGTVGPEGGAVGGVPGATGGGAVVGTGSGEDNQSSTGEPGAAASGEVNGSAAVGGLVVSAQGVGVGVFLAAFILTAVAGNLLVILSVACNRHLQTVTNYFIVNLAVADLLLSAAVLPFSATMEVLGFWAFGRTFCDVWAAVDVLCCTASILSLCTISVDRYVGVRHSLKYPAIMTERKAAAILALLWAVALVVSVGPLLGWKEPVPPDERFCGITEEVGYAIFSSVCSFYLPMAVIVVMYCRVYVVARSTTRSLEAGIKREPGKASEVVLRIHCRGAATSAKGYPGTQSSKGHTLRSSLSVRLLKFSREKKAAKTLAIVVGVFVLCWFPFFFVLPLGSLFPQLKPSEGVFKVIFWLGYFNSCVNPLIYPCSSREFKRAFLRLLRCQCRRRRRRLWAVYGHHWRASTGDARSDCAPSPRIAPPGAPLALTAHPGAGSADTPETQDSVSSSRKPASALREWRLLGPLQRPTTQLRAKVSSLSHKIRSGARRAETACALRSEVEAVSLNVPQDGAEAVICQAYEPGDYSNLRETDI
T2 sequence (P43140 whole entry): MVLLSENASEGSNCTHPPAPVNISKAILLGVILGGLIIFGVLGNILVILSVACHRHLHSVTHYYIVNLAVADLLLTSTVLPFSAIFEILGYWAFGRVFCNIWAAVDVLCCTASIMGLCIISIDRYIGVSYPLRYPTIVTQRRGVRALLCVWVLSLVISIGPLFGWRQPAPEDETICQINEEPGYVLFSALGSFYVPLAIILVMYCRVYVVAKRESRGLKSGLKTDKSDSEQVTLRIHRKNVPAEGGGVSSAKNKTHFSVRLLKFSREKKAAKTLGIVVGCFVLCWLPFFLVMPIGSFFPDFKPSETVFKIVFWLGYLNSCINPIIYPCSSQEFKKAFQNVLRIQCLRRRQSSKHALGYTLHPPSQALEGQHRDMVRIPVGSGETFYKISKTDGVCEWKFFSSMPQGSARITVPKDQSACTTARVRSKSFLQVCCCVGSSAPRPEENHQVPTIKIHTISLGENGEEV
Description: Displacement of [3H]prazosin from Alpha-1 adrenergic receptor of rat cortical membranes.

Experiment [3] addresses T3, Adrenergic receptor alpha-2 (Rattus norvegicus, UniProt P22086+P19328+P22909).
T3 sequence (P22086 whole entry): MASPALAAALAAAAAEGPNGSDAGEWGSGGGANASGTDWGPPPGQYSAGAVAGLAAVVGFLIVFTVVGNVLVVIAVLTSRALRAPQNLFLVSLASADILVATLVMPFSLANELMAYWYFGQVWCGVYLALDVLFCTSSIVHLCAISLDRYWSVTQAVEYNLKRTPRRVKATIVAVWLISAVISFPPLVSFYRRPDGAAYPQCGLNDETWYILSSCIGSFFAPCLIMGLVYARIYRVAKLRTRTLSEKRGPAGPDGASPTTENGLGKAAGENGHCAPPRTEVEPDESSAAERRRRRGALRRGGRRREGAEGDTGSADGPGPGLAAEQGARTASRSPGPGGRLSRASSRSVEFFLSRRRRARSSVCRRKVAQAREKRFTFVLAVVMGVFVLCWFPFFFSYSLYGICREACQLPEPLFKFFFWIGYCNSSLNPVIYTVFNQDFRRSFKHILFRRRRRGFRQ
T3 sequence (P19328 whole entry): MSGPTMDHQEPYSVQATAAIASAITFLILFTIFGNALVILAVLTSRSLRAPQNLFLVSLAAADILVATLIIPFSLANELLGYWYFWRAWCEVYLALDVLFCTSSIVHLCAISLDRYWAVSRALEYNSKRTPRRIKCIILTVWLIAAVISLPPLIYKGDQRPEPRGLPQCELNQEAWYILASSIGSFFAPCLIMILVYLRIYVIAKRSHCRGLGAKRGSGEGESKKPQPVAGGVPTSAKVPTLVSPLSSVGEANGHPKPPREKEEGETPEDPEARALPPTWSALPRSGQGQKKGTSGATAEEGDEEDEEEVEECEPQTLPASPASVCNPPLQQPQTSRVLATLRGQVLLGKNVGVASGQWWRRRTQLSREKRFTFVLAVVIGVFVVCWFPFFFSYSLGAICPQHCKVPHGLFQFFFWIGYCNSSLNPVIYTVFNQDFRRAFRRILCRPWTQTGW
T3 sequence (P22909 whole entry): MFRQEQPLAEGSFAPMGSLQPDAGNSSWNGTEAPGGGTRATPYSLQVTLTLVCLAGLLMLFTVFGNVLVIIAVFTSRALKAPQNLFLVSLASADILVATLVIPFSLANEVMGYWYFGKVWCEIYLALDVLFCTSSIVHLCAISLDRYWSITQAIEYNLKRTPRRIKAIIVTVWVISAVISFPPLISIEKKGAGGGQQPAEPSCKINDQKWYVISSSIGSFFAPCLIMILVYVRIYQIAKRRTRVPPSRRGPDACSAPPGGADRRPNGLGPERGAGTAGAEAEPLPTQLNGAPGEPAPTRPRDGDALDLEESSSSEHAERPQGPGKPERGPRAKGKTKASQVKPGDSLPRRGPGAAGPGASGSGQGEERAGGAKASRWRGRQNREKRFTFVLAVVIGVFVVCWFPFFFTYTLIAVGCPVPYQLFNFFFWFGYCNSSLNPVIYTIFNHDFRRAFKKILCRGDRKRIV
In words: Displacement of [3H]rauwolscine from Alpha-2 adrenergic receptor of rat cortical membranes.

Experiment [4] deals with T4, D(1A) dopamine receptor (Rattus norvegicus, UniProt P18901). In words: Displacement of [3H]-SCH- 23390 from Dopamine receptor D1 of rat striatal membranes. Put shortly:
as §1

Experiment [5] deals with T3, Adrenergic receptor alpha-2. In words: Inhibition of specific binding of [3H]rauwolscine to Alpha-2 adrenergic receptor in rat cortical membranes.
Experiment [6] addresses T1, D(2) dopamine receptor. In words: Displacement of [3H]spiroperidol from Dopamine receptor D2 of rat striatal membranes. Put shortly:
as §1

The target in experiment [7] is T4, D(1A) dopamine receptor. In words: Inhibition of specific binding of [3H]-SCH- 23390 to Dopamine receptor D1 in rat striatal membranes; NA= Not active up to a concentration of 5 uM. Put shortly: as §1
For experiment [8], the target named is T4, D(1A) dopamine receptor. In words: Inhibition of specific binding of [3H]-SCH- 23390 to Dopamine receptor D1 in rat striatal membranes; Not active up to a concentration of 5 uM. Summed up: as §1

T4 sequence (P18901 whole entry): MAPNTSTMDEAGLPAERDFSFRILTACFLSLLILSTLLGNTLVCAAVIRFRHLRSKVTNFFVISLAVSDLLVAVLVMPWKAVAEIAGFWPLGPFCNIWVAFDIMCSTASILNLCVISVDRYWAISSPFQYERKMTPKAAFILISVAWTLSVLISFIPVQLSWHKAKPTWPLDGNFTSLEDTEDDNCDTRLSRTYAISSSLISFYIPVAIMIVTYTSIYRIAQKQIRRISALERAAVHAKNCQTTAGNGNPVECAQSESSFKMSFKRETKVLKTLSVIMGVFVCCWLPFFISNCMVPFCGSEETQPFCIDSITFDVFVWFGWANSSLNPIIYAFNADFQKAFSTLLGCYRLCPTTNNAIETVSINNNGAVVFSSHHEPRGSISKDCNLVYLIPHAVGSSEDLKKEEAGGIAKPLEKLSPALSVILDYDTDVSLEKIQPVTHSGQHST

On to `Oc1cccc2c1CC1CCCN(C/C=C/I)C1C2` (stereo not given), for which the pIC50 in experiment [1] is 6.31; in experiment [4] it was 6.92. The IC50 in experiment [2] is 54 nM; in experiment [3], 0.5 nM.
On to `C#CCN1CCC[C@@H]2c3cccc(OC)c3CC[C@H]21`, for which the IC50 in experiment [2] is recorded as 497 nM; in experiment [5] it was 196 nM; in experiment [6] it was “Not Active”; in experiment [7] it was “Not Active”.
Turning to `Oc1cccc2c1CC[C@@H]1[C@@H]2CCCN1C/C=C/I`, the IC50 in experiment [2] is 225 nM; in experiment [5] it was 47 nM; in experiment [6] it was “Not Active”. For the same compound, the pIC50 in experiment [4] was 5.95.
For the compound `COc1cccc2c1CC1CCCN(C/C=C/I)C1C2` (stereo not given), the values for the IC50 in experiment [2], in experiment [6] and in experiment [3] were 43 nM, “Not Active” and 226 nM, respectively. Further, the pIC50 in experiment [4] was 7.10.
On to `I/C=C/CN1CCC[C@@H]2c3ccccc3CC[C@H]21`, for which the results for the IC50 in experiment [2], in experiment [5] and in experiment [6] were 253 nM, 128 nM and “Not Active”, respectively. This compound also had a pIC50 in experiment [4] of 5.72.
Turning to `C#CCN1CCCC2Cc3c(cccc3OC)CC21` (stereo not given), the IC50 in experiment [2] is 1850 nM; in experiment [6], “Not Active”; in experiment [3], 197 nM; in experiment [7] it was “Not Active”.
For `COc1cccc2c1CC1CCCNC1C2` (stereo not given), the IC50 is reported as 2200 nM in experiment [2], “Not Active” in experiment [6], 67.5 nM in experiment [3] and “Not Active” in experiment [7].
Regarding `C#CCN1CCC[C@@H]2c3cccc(O)c3CC[C@H]21`, the IC50 is reported as 49 nM in experiment [5], “Not Active” in experiment [6] and “Not Active” in experiment [8].
As for `C#CCN1CCCC2Cc3c(O)cccc3CC21` (stereo not given), the pIC50 is 5.29 in experiment [1] and 6.15 in experiment [4]. Besides, the values for the IC50 in experiment [2] and in experiment [3] were 209 nM and 251 nM, respectively.
In the case of `I/C=C/CN1CCCC2Cc3ccccc3CC21` (stereo not given), the IC50 in experiment [2] was 274 nM; in experiment [6] it was “Not Active”; in experiment [3] it was 33 nM. Further, the pIC50 in experiment [4] was 6.66.
For the compound `C#CCN1CCCC2Cc3ccccc3CC21` (stereo not given), the IC50 is listed as 1300 nM in experiment [2], “Not Active” in experiment [6], 142 nM in experiment [3] and “Not Active” in experiment [8].
For the compound `COc1cccc2c1CC[C@H]1NCCC[C@H]21`, the figures for the IC50 in experiment [5], in experiment [6] and in experiment [7] were 55 nM, “Not Active” and “Not Active”, respectively.
Consider `COc1cccc2c1CC[C@@H]1[C@@H]2CCCN1C/C=C/I`, for which the IC50 in experiment [2] is 508 nM; in experiment [5], 18 nM; in experiment [6] it was “Not Active”. This compound gave a pIC50 in experiment [4] of 6.57.
In turn, `NC1CCc2cc(O)c(O)cc2C1` (stereo not given) gave a pIC50 in experiment [1] of 6.15.
With `c1ccc2c(c1)CC[C@H]1NCCC[C@H]21`, the IC50 result in experiment [6] is listed as “Not Active”; in experiment [3], 154 nM; in experiment [7], “Not Active”.
With `C#CCN1CCC[C@@H]2c3ccccc3CC[C@H]21`, the IC50 result is “Not Active” in experiment [6], 160 nM in experiment [3] and “Not Active” in experiment [7].
As for `c1ccc2c(c1)CC1CCCNC1C2` (stereo not given), the IC50 was 130 nM in experiment [5], “Not Active” in experiment [6] and “Not Active” in experiment [8].
